≈ marks a conversion by molar mass, not a printed value. Calls of active or inactive are those of the source. The calls are words filed in the database; no cut-off is given here.

Assay [1] deals with Spodoptera littoralis. In words: Antifeedant activity against fifth instar larvae of Spodoptera littoralis assessed as inhibition of feeding without tasting treated leaf disk at 0.1 ug/cm2 after 24 hr by leaf disk choice assay. Type of assay: functional, organism-based. In short, it runs like this: (§1)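 Leaf disk choice test with fifth instar larvae (about 70 mg each). Lettuce disks of 1.33 cm2 were treated on the upper surface with pure compound at 1-0.001 µg/cm2 in MeOH; controls got solvent only. Two treated and two control disks were placed on moist filter paper with two larvae. Scoring was done when about 50% of control area (0.665 cm2) was eaten, 24 h maximum. Three trials in duplicate, six replicates.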

In assay [2] the test system is Spodoptera littoralis. Briefly: Antifeedant activity against fifth instar larvae of Spodoptera littoralis at 0.001 ug/cm2 after 24 hr by leaf disk choice assay. Type of assay: functional, organism-based. The essentials: as §1
Assay [3] concerns Spodoptera littoralis. In words: Antifeedant activity against fifth instar larvae of Spodoptera littoralis assessed as 5 to 20% of total area of treated leaf disks in each petri dish consumed at 0.01 ug/cm2 after 24 hr by leaf disk choice assay. Type of assay: functional, organism-based. In short, it runs like this:
as §1

The test system of assay [4] is Spodoptera littoralis. Briefly: Insecticidal activity against neonate larvae of Spodoptera littoralis after 5 days. Type of assay: functional. Conditions: 120 h. In short, it runs like this:
(§2)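 Chronic diet assay: neonate larvae (n = 20) from a lab colony were kept on artificial diet spiked via MeOH with eight concentrations of pure alkaloid (0.1-500 ppm). After 5 days in a moist chamber, dark, at 26 °C, survival and weight of survivors were compared with solvent-treated controls. LC50 and EC50 (50% growth inhibition) were derived by probit-log analysis. Run in triplicate.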

For assay [5], the system named is Spodoptera littoralis. In words: Toxicity in sixth instar larvae of Spodoptera littoralis assessed as survival at 100 ug/larvae treated directly into hemolymph after 48 hr.
Assay [6] deals with Spodoptera littoralis. In words: Toxicity in neonate larvae of Spodoptera littoralis at 133 ug/dm2 after 48 hr. Type of assay: functional, organism-based. In short, it runs like this:
(§3)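 Contact toxicity: glass vials were coated with seven concentrations of test compound and the solvent evaporated. Twenty neonate larvae were held in the vials for 3 h, then given artificial diet. Survival was read at 48 h and LC50 derived by probit-log analysis. Run in triplicate or duplicate.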

Assay [7] concerns Spodoptera littoralis. Briefly: Antifeedant activity against fifth instar larvae of Spodoptera littoralis assessed as inhibition of feeding without tasting treated leaf disk at 1 ug/cm2 after 24 hr by leaf disk choice assay. Type of assay: functional, organism-based. The essentials: as §1
Assay [8] relates to Spodoptera littoralis. In words: Growth inhibition of neonate larvae of Spodoptera littoralis after 5 days. Type of assay: functional. The note with it: 120 h. In short, it runs like this: as §2
Assay [9] has as its system Spodoptera littoralis. Briefly: Antifeedant activity against fifth instar larvae of Spodoptera littoralis assessed as < 5% of total area of treated leaf disks in each petri dish consumed at 0.001 ug/cm2 after 24 hr by leaf disk choice assay. Type of assay: functional, organism-based. The essentials: as §1
Assay [10] has as its system Spodoptera littoralis. In words: Antifeedant activity against fifth instar larvae of Spodoptera littoralis assessed as inhibition of feeding without tasting treated leaf disk at 0.01 ug/cm2 after 24 hr by leaf disk choice assay. Type of assay: functional, organism-based. In short, it runs like this: as §1
In assay [11] the test system is Spodoptera littoralis. Briefly: Toxicity in neonate larvae of Spodoptera littoralis after 48 hr. Type of assay: functional. The essentials: as §3

With `CC[C@@H]1[C@H]2CCCCN3[C@H]2[C@H](C[C@H]3[C@@H]2C[C@H](C)C(=O)O2)[C@@H]2[C@H]1OC(=O)[C@H]2C` [TUBEROSTEMONINE], the AFI entry in the assay with Spodoptera littoralis [1], in the assay with Spodoptera littoralis [3] and in the assay with Spodoptera littoralis [7] was “Active” each time. Besides, the AFI result with Spodoptera littoralis [2] and with Spodoptera littoralis [6] was “inactive” in each case. In the assay with Spodoptera littoralis [4], the LC50 is greater than 500 µg/mL. Further, in the assay on Spodoptera littoralis [5], the Survival is reported as 100%.

For `CC[C@H](O)C[C@@]12[C@@H]3C[C@H]4[C@H]5[C@H](C)/C(=C6/OC(=O)C(C)=C6OC)O[C@]5(O3)[C@H]1CCN42` [2'-HYDROXYSTEMOFOLINE], the EC50 (50% growth inhibition) in the assay on Spodoptera littoralis [8] is 38.5 µg/mL (≈ 95.3 µM). In the assay on Spodoptera littoralis [4], this molecule yielded an LC50 of 30.3 µg/mL (≈ 75.2 µM).

In the case of `C/C=C(\C)C(=O)O[C@H]1C[C@@H](OC(C)=O)[C@@]2(C(=O)OC)CO[C@H]3[C@@H](O)[C@@](C)([C@]45O[C@@]4(C)[C@@H]4C[C@H]5O[C@@H]5OC=C[C@@]54O)[C@H]4[C@]1(CO[C@]4(O)C(=O)OC)[C@@H]32` [AZADIRACHTIN A], the AFI entry with Spodoptera littoralis [9], in the assay on Spodoptera littoralis [1], with Spodoptera littoralis [10] and in the assay on Spodoptera littoralis [7] was “Active” each time. For the same molecule, the LC50 in the assay with Spodoptera littoralis [4] came out at 8.2 µg/mL (≈ 11.4 µM). Further, the AFI entry in the assay on Spodoptera littoralis [6] is “inactive”.

On to `CC/C=C/[C@@]12[C@@H]3C[C@H]4[C@H]5[C@H](C)/C(=C6/OC(=O)C(C)=C6OC)O[C@]5(O3)[C@@H]1CCN42` [DIDEHYDROSTEMOFOLINE], for which the EC50 (50% growth inhibition) with Spodoptera littoralis [8] is 0.46 µg/mL (≈ 1.19 µM). In addition, the LC50 with Spodoptera littoralis [4] turned out to be 0.84 µg/mL (≈ 2.18 µM); in the assay with Spodoptera littoralis [11], 1.01 microg/dm2.

As to `CCCC[C@@]12C3CCN1[C@H]1C[C@H]2O[C@@]32O/C(=C3\OC(=O)C(C)=C3OC)[C@@H](C)[C@H]12` [STEMOFOLINE], the EC50 (50% growth inhibition) in the assay with Spodoptera littoralis [8] turned out to be 1.46 µg/mL (≈ 3.77 µM). The values for the LC50 in the assay on Spodoptera littoralis [4] and in the assay on Spodoptera littoralis [11] were 2.04 µg/mL (≈ 5.26 µM) and 0.59 microg/dm2, respectively.

(Values after ChEMBL document CHEMBL3046913, “Feeding deterrence and contact toxicity of Stemona alkaloids-a source of potent natural insecticides” (2002).)
